Legend:
OVCAR-8 = experiment: Growth inhibition of human OVCAR8 cells after 48 hrs by sulforhodamine B assay; assay type: functional; settings: OVCAR-8, 48 h
In short: (§1)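 NCI screen panel. Five 10-fold concentrations from 10^-4 to 10^-8 M. Exposure for the last 48 h of a 72 h incubation. Growth estimated by sulforhodamine B protein assay. GI50 is the concentration giving 50% growth inhibition. Where that level was not reached or was exceeded, the value is given as above or below the highest or lowest concentration tested.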

MDA-MB-435 = experiment: Growth inhibition of human MDA-MB-435 cells after 48 hrs by sulforhodamine B assay; assay type: functional; settings: MDA-MB-435, 48 h; in short: as §1
CCRF-CEM = experiment: Growth inhibition of human CCRF-CEM cells after 48 hrs by sulforhodamine B assay; assay type: functional; in short: as §1
NCI-H460 = experiment: Growth inhibition of human NCI-H460 cells after 48 hrs by sulforhodamine B assay; assay type: functional; settings: NCI-H460, 48 h; in short: as §1
HOP-92 = experiment: Growth inhibition of human HOP92 cells after 48 hrs by sulforhodamine B assay; assay type: functional; settings: HOP-92, 48 h; in short: as §1
MCF7 = experiment: Growth inhibition of human MCF7 cells after 48 hrs by sulforhodamine B assay; assay type: functional; settings: MCF7, 48 h; in short: as §1
LOX IMVI = experiment: Growth inhibition of human LOXIMVI cells after 48 hrs by sulforhodamine B assay; assay type: functional; in short: as §1
K562 = experiment: Growth inhibition of human K562 cells after 48 hrs by sulforhodamine B assay; assay type: functional; settings: K562, 48 h; in short: as §1
NCI-H322M = experiment: Growth inhibition of human NCI-H322M cells after 48 hrs by sulforhodamine B assay; assay type: functional; in short: as §1
T47D = experiment: Growth inhibition of human T47D cells after 48 hrs by sulforhodamine B assay; assay type: functional
In short: (§2)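 NCI in vitro panel screen. Compounds tested at five 10-fold dilutions, 10^-4 to 10^-8 M. Cells in 96-well plates were exposed for the last 48 h of a 72 h incubation. Viability/growth was read by sulforhodamine B protein assay. GI50 is the concentration giving 50% growth inhibition. Values beyond the tested range are reported as greater or less than the maximum or minimum concentration.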

MOLT-4 = experiment: Growth inhibition of human MOLT4 cells after 48 hrs by sulforhodamine B assay; assay type: functional; settings: MOLT-4, 48 h; in short: as §1
HL-60(TB) = experiment: Growth inhibition of human HL-60(TB) cells after 48 hrs by sulforhodamine B assay; assay type: functional; settings: HL-60, 48 h
In short: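 NCI 60-cell-line screen protocol: cells exposed to compound at five 10-fold dilutions from 10^-4 to 10^-8 M for the last 48 h of a 72 h incubation. Sulforhodamine B protein assay estimated viability/growth. GI50 (50% growth inhibition) derived; where not reached or exceeded, reported as greater or less than the highest or lowest concentration tested.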

SK-MEL-2 = experiment: Growth inhibition of human SK-MEL-2 cells after 48 hrs by sulforhodamine B assay; assay type: functional; settings: SK-MEL-2, 48 h; in short: as §1
HT-29 = experiment: Growth inhibition of human HT-29 cells after 48 hrs by sulforhodamine B assay; assay type: functional; settings: HT-29, 48 h; in short: as §1
MT4 = experiment: Antiproliferative activity against human MT4 cells assessed as reduction of growth by MTT assay; assay type: functional, cell-based
In short: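 MT-4 lymphoblastoid T cells (ATCC) in RPMI 1640 with 10% FCS, penicillin/streptomycin, checked for mycoplasma. 1 × 10⁴ mock-infected cells per well with serial dilutions from a 100 mM DMSO stock. Incubated 4 days at 37 °C, viable cells counted by MTT. IC50 versus untreated controls by linear regression. Mean of three separate experiments.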

SN12C = experiment: Growth inhibition of human SN12C cells after 48 hrs by sulforhodamine B assay; assay type: functional; in short: as §2
OVCAR-3 = experiment: Growth inhibition of human OVCAR-3 cells after 48 hrs by sulforhodamine B assay; assay type: functional; settings: OVCAR-3, 48 h; in short: as §1
OVCAR-4 = experiment: Growth inhibition of human OVCAR4 cells after 48 hrs by sulforhodamine B assay; assay type: functional; settings: OVCAR-4, 48 h; in short: as §1
SK-MEL-28 = experiment: Growth inhibition of human SK-MEL-28 cells after 48 hrs by sulforhodamine B assay; assay type: functional; settings: SK-MEL-28, 48 h; in short: as §1
IGROV-1 = experiment: Growth inhibition of human IGROV1 cells after 48 hrs by sulforhodamine B assay; assay type: functional; settings: IGROV-1, 48 h; in short: as §1
Malme-3M = experiment: Growth inhibition of human MALME-3M cells after 48 hrs by sulforhodamine B assay; assay type: functional; in short: as §1
BT-549 = experiment: Growth inhibition of human BT549 cells after 48 hrs by sulforhodamine B assay; assay type: functional; settings: BT-549, 48 h; in short: as §1
U-251 = experiment: Growth inhibition of human U251 cells after 48 hrs by sulforhodamine B assay; assay type: functional; settings: U-251, 48 h; in short: as §2
SW-620 = experiment: Growth inhibition of human SW620 cells after 48 hrs by sulforhodamine B assay; assay type: functional; settings: SW-620, 48 h; in short: as §2
CAKI-1 = experiment: Growth inhibition of human Caki1 cells after 48 hrs by sulforhodamine B assay; assay type: functional; settings: CAKI-1, 48 h; in short: as §1
MDA-MB-231 = experiment: Growth inhibition of human MDA-MB-231 cells after 48 hrs by sulforhodamine B assay; assay type: functional; settings: MDA-MB-231, 48 h; in short: as §1
NCI-H23 = experiment: Growth inhibition of human NCI-H23 cells after 48 hrs by sulforhodamine B assay; assay type: functional; settings: NCI-H23, 48 h; in short: as §1
SK-OV-3 = experiment: Growth inhibition of human SKOV3 cells after 48 hrs by sulforhodamine B assay; assay type: functional; settings: SK-OV-3, 48 h; in short: as §1
DU-145 = experiment: Growth inhibition of human DU145 cells after 48 hrs by sulforhodamine B assay; assay type: functional; settings: DU-145, 48 h; in short: as §1
SF-539 = experiment: Growth inhibition of human SF539 cells after 48 hrs by sulforhodamine B assay; assay type: functional; settings: SF-539, 48 h; in short: as §1
RXF 393 = experiment: Growth inhibition of human RXF393 cells after 48 hrs by sulforhodamine B assay; assay type: functional; settings: RXF 393, 48 h; in short: as §1
SNB-75 = experiment: Growth inhibition of human SNB75 cells after 48 hrs by sulforhodamine B assay; assay type: functional; settings: SNB-75, 48 h; in short: as §2
UO-31 = experiment: Growth inhibition of human UO31 cells after 48 hrs by sulforhodamine B assay; assay type: functional; settings: UO-31, 48 h; in short: as §2
COLO 205 = experiment: Growth inhibition of human COLO205 cells after 48 hrs by sulforhodamine B assay; assay type: functional; settings: COLO 205, 48 h; in short: as §1
SF-295 = experiment: Growth inhibition of human SF295 cells after 48 hrs by sulforhodamine B assay; assay type: functional; settings: SF-295, 48 h; in short: as §1
[1] = Growth inhibition of human […] cells after 48 hrs by sulforhodamine B assay; assay type: functional; in short: as §1
SR = experiment: Growth inhibition of human SR cells after 48 hrs by sulforhodamine B assay; assay type: functional; in short: as §2
A549 = experiment: Growth inhibition of human A549 cells after 48 hrs by sulforhodamine B assay; assay type: functional; settings: A549, 48 h; in short: as §1
SF-268 = experiment: Growth inhibition of human SF268 cells after 48 hrs by sulforhodamine B assay; assay type: functional; settings: SF-268, 48 h; in short: as §1
HCT-15 = experiment: Growth inhibition of human HCT15 cells after 48 hrs by sulforhodamine B assay; assay type: functional; settings: HCT-15, 48 h; in short: as §1
PC-3 = experiment: Growth inhibition of human PC3 cells after 48 hrs by sulforhodamine B assay; assay type: functional; settings: PC-3, 48 h; in short: as §1
SK-MEL-5 = experiment: Growth inhibition of human SK-MEL-5 cells after 48 hrs by sulforhodamine B assay; assay type: functional; settings: SK-MEL-5, 48 h; in short: as §1
KM12 = experiment: Growth inhibition of human KM12 cells after 48 hrs by sulforhodamine B assay; assay type: functional; settings: KM12, 48 h; in short: as §1
EKVX = experiment: Growth inhibition of human EKVX cells after 48 hrs by sulforhodamine B assay; assay type: functional; in short: as §1
SNB-19 = experiment: Growth inhibition of human SNB19 cells after 48 hrs by sulforhodamine B assay; assay type: functional; settings: SNB-19, 48 h; in short: as §2
UACC-62 = experiment: Growth inhibition of human UACC62 cells after 48 hrs by sulforhodamine B assay; assay type: functional; settings: UACC-62, 48 h; in short: as §2
TK-10 = experiment: Growth inhibition of human TK10 cells after 48 hrs by sulforhodamine B assay; assay type: functional; settings: TK-10, 48 h; in short: as §2
ACHN = experiment: Growth inhibition of human ACHN cells after 48 hrs by sulforhodamine B assay; assay type: functional; in short: as §1

## N#CC(C#N)=CN1CCN(C(=O)c2ccco2)C1=S
OVCAR-8
  GI50: 14.6 µM
MDA-MB-435
  GI50: 5.3 µM
CCRF-CEM
  GI50: 79.7 µM
NCI-H460
  GI50: 3.3 µM
HOP-92
  GI50: 22.4 µM
MCF7
  GI50: 3.5 µM
LOX IMVI
  GI50: 3.3 µM
K562
  GI50: 6.6 µM
NCI-H322M
  GI50: 15.5 µM
T47D
  GI50: 21.2 µM
MOLT-4
  GI50: 5.2 µM
HL-60(TB)
  GI50: 19.8 µM
SK-MEL-2
  GI50: 4.3 µM
HT-29
  GI50: 27.7 µM
MT4
  IC50: 4.4 µM
SN12C
  GI50: 3.1 µM
OVCAR-3
  GI50: 11.2 µM
OVCAR-4
  GI50: 20.1 µM
SK-MEL-28
  GI50: 12.5 µM
IGROV-1
  GI50: 6.6 µM
Malme-3M
  GI50: 47.8 µM
BT-549
  GI50: 6.9 µM
U-251
  GI50: 6.6 µM
SW-620
  GI50: 5.6 µM
CAKI-1
  GI50: 4.8 µM
MDA-MB-231
  GI50: 2.9 µM
NCI-H23
  GI50: 5.8 µM
SK-OV-3
  GI50: 33.1 µM
DU-145
  GI50: 5.5 µM
SF-539
  GI50: 2.5 µM
RXF 393
  GI50: 2.6 µM
SNB-75
  GI50: 40.6 µM
UO-31
  GI50: 10.5 µM
COLO 205
  GI50: 16.5 µM
SF-295
  GI50: 31.3 µM
[1]
  GI50: 4.5 µM
SR
  GI50: 2 µM
A549
  GI50: 13.5 µM
SF-268
  GI50: 31.4 µM
HCT-15
  GI50: 5.2 µM
PC-3
  GI50: 17.2 µM
SK-MEL-5
  GI50: 2.9 µM
KM12
  GI50: 4.1 µM
EKVX
  GI50: 11.9 µM
SNB-19
  GI50: 38.7 µM
UACC-62
  GI50: 8.8 µM
TK-10
  GI50: 4.6 µM
ACHN
  GI50: 9.4 µM

From ChEMBL document CHEMBL1138555, “N-acylated and N,N'-diacylated imidazolidine-2-thione derivatives and N,N'-diacylated tetrahydropyrimidine-2(1H)-thione analogues: synthesis and antiproliferative activity” (Eur J Med Chem, 2009)
